# pPAFAH FP inh: pPAFAH (human) enzyme inhibition. recombinant pPAFAH, FP-rhodamine probe fluorescence polarization. AID 463082. 1.5% of 330,000 active. inhibition, % at 3.39 µM. Q13093;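 active means inhibition above the mean inhibition across the screen plus 3 SD, cut at about 25% in these data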;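 further: inhibitors block binding of the rhodamine activity-based probe so polarization drops; 0% = enzyme with DMSO and 100% = wells lacking pPAFAH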
# PAFAH1B3 inh: inhibitors of human PAFAH1B3; Q15102; inhibition, % at 3.39 µM; 0.28% of 340,000 active; AID 492972; recombinant PAFAH1B3, FP-rhodamine probe, fluorescence polarization;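 active means inhibition above the screen-wide average of all tested compounds plus 3 SD, cut at about 25% in these data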;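 further: 0% = enzyme with DMSO only and 100% = wells lacking PAFAH1B3 protein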
# Target sequence (Q15102 whole entry, looked up): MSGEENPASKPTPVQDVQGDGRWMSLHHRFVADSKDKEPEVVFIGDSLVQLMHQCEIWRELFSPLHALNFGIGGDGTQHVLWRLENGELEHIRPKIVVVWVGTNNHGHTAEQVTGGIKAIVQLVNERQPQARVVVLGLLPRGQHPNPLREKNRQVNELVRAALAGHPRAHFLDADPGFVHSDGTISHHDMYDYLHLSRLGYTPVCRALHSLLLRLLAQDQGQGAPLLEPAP
# PAFAH1B2 FP inh: blocks human PAF acetylhydrolase 1b catalytic subunit 2; P68402; recombinant PAFAH1B2, FP-rhodamine activity probe, fluorescence polarization; inhibition, % at 3.39 µM; 1.2% of 340,000 active; AID 492953;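 active means inhibition above the mean of all tested compounds plus 3 SD, cut at about 24% in these data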;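 further: 0% = enzyme with DMSO and 100% = wells lacking PAFAH1B2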
# Target sequence (P68402 whole entry, looked up): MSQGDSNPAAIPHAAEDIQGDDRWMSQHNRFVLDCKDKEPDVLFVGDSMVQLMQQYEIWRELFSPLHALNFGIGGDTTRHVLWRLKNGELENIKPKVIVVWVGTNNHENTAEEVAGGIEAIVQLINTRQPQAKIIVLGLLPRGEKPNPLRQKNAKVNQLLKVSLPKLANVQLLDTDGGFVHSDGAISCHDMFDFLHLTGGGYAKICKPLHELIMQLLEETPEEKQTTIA
# PAFAH2 inh: PAFAH2 (human) inhibition; Q99487; recombinant PAFAH2, FP-rhodamine activity probe, fluorescence polarization; inhibition, % at 3.39 µM; 0.99% of 340,000 active;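 active means inhibition above the mean over all tested compounds plus 3 SD, cut at about 30% in these data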;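 further: inhibitors block probe labeling of enzyme so polarization drops; 0% = enzyme with DMSO and 100% = wells lacking PAFAH2 protein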
# HTRA1 inhibitor: HTRA1 (human) protease inhibition; recombinant HTRA1, FP-rhodamine activity-based probe, fluorescence polarization; inhibition, % at 5.96 µM; 0.5% of 340,000 active; in the data active means inhibition above about 36%;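 further: 0% = enzyme with DMSO and 100% = wells lacking enzyme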
# mABHD4 FP: inhibitors of mouse ABHD4; Q8VD66; inhibition, % at 8.92 µM; 0.54% of 370,000 active; purified mABHD4, FP-Rh probe fluorescence polarization;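 active means inhibition exceeding the mean over every tested compound plus 3 SD, cut at about 30% in these data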;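 further: 0% = plate median of compound wells and 100% = S159A mutant with DMSO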
#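 Test system: mouse ABHD4 enzyme, wild type. Reagent: FP-Rh fluorescent activity-based probe, added after compound pre-incubation. Timing: pre-incubation 45 min, probe exposure 60 min, at 25 °C. Technique: FP readout, ex 525 nm / em 598 nm. Benchmarks: high control S159A mutant with DMSO, low control median of compound wells.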
# An asterisk follows results filed as active; x = no result shown. This is a sample that favours compounds with a hit; in the whole collection about 2.8% have one here.
SMILES,pPAFAH FP inh,PAFAH1B3 inh,PAFAH1B2 FP inh,PAFAH2 inh,HTRA1 inhibitor,mABHD4 FP
COc1ccc2[nH]c(=O)c(CN(Cc3nnnn3Cc3ccco3)C3CCCCC3)cc2c1,9.0,2.7,-0.3,4.0,11.8,-1.1
COc1ccc(C(=O)CSC2=C(C#N)C3(CCCCC3)C(C#N)=C(N)N2)cc1,4.7,5.0,27.4*,0.1,-30.9,-1.4
CC(=O)Nc1ccc(NC(=O)C(C)OC(=O)C2(c3ccc(F)cc3)CCCC2)cc1 (configuration not stated),5.6,19.2,40.7*,-1.8,-4.7,-17.9
O=C(O)c1cccc(NC(CNS(=O)(=O)c2ccc(Cl)cc2)c2ccccc2)c1 (configuration not stated),25.9*,10.9,74.7*,18.0,-19.5,1.6
CCOC(=O)CSc1ccc(S(=O)(=O)N2CCC(C)CC2)cc1[N+](=O)[O-],4.5,9.7,25.7*,-0.4,5.0,5.1
Cc1ccc(Cn2c(=O)n(Cc3ccc(C(=O)NCC4COC4)cc3)c(=O)c3ccccc32)cc1,x,x,x,x,x,-5.7
CCCC(=O)Oc1ccc(N(C(=O)CCC)S(=O)(=O)c2cccs2)cc1,30.3*,1.3,6.0,3.9,-2.4,-16.3
N/C(=N\OC(=O)c1ccc(Br)o1)c1cccnc1,-0.6,-1.1,-1.1,2.1,0.3,4.4
Cc1ccc(C)c(C(=O)N(Cc2nc(-c3ccc(Cl)cc3)no2)C(C)C)c1,27.0*,1.2,-1.2,4.2,-42.2,7.5
Cc1cc2n(n1)C(c1ccc(N(C)C)cc1)Nc1ccccc1-2 (configuration not stated),26.5*,9.5,6.8,4.6,-8.9,5.0
O=C1[C@@H](CCc2ccccc2)[C@@H]2c3cc4ccccc4cc3C=NN2[C@@H]2c3cc4ccccc4cc3C=NN12,x,x,x,x,x,1.2
CC1(C)N([O-])c2cc([N+](=O)[O-])ccc2[N+]1=O,31.1*,x,x,x,x,37.0*
O=C(COC(=O)c1cc(-c2ccco2)nc2ccccc12)NCc1ccc2c(c1)OCO2,26.4*,6.1,0.0,2.5,-27.1,1.3
O=C(C1CC(=O)N(c2ccc(F)cc2)C1)N1CCCCC1 (configuration not stated),-5.5,1.6,3.2,-4.3,-2.2,-4.8
Cc1ccc(OCCNC(=O)CCc2nc3sc4c(c3c(=O)[nH]2)CCCC4)cc1,18.5,6.0,27.4*,-0.5,-16.3,-0.5
COc1ccc(-n2c(=O)c3c4c(sc3n(CC(=O)Nc3cc(C)[nH]n3)c2=O)CCC4)c(OC)c1,-1.3,8.4,0.8,6.4,-10.9,-0.2
Cc1ccc(NC(=O)CC(=O)c2ccc([N+](=O)[O-])cc2)cc1S(=O)(=O)Nc1cccc(Cl)c1,-15.3,23.6,27.1*,19.5,33.0,-63.5
CSc1ccc(C(c2c(C)[nH][nH]c2=O)c2c(C)[nH][nH]c2=O)cc1,-8.8,6.3,3.0,6.1,3.2,-8.7
COc1ccc(OC)c(-c2oc3ccccc3c(=O)c2O)c1,5.1,5.8,1.4,-1.3,5.5,1.2
CN(C)S(=O)(=O)c1cccc(C(=O)Nc2cc(Cl)ccc2O)c1,4.0,-2.9,24.4*,-3.3,-11.3,-3.6
CCCCCOC(=O)c1ccc(OC(=O)c2cncc(Br)c2)cc1,7.0,3.5,6.3,8.2,-2.7,-6.0
O=C(N/N=C/c1ccc(O)cc1)c1ccncc1,7.7,7.6,1.0,-3.0,5.3,-3.7
CN(Cc1ccccc1)C(=O)COc1cc(=O)n(C)c2ccccc12,31.8*,-8.6,8.8,-9.2,6.1,0.1
O=C(NNS(=O)(=O)c1ccc(F)cc1)c1cc(Cl)ccc1O,x,8.6,26.2*,8.4,3.1,5.0
CO[C@@H]1[C@H](O)CC[C@]2(O)CN(c3ccc(F)cc3)[C@](C)([C@H](O)CC=C(C)C)[C@@H]12,x,x,x,x,x,5.9
CCOC(=O)[C@]12CCCC=C1N(Cc1ccc(OC)cc1)C(=O)[C@@H]2CC(=O)NCc1ccccc1,x,x,x,x,x,-0.6
c1cc(-c2ccsc2)n2ccnc2c1,x,x,x,x,x,4.5
CCOC(=O)c1c(N)sc2c1CCC(CC)C2 (configuration not stated),25.5*,-1.0,2.6,4.7,1.8,3.9

# Screens from PubChem BioAssay.
